System: HEK-293T
Assay: Multiplex assay against HEK293T;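 on Population Tubulin-Different-Phenotype (%): share of the cells with healthy nuclei that show this phenotype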
Assay type: toxicity, cell-based
Settings: human
Summary of the method: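 Tubulin, mitochondrial-mass and membrane-permeability phenotypes are per cents of healthy-nucleus cells. Cells were gated by CellPathfinder machine learning into Hoechst high-intensity objects or normal cells, normal cells into healthy, pyknosed or fragmented nuclei, and pyknosed cells into mitotic or apoptotic. Before that, live cells stained at seeding with Hoechst33342, BioTracker Green Microtubule Cytoskeleton Dye, MitoTracker Red and Annexin V Alexa Fluor 680 were imaged on a CQ1 microscope at 37°C and 5% CO2 after compound addition.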

[1] = 12 h, 1 µM, compound concentration 1 uM, replicate 1
[2] = 12 h, 1 µM, compound concentration 1 uM, replicate 2
[3] = 12 h, 10 µM, compound concentration 10 uM, replicate 1
[4] = 12 h, 10 µM, compound concentration 10 uM, replicate 2
[5] = 24 h, 1 µM, compound concentration 1 uM, replicate 1
[6] = 24 h, 1 µM, compound concentration 1 uM, replicate 2
[7] = 24 h, 10 µM, compound concentration 10 uM, replicate 1
[8] = 24 h, 10 µM, compound concentration 10 uM, replicate 2
[9] = 48 h, 1 µM, compound concentration 1 uM, replicate 1
[10] = 48 h, 1 µM, compound concentration 1 uM, replicate 2
[11] = 48 h, 10 µM, compound concentration 10 uM, replicate 1
[12] = 48 h, 10 µM, compound concentration 10 uM, replicate 2

For `COC(=O)C1=C(C)NC(C)=C(C(=O)OCCCN2CCC(c3ccccc3)(c3ccccc3)CC2)[C@H]1c1cccc([N+](=O)[O-])c1` [NIGULDIPINE], the “Population Apoptotic (%)” value [1] was 86%, the “Population Fragmented Nuclei (%)” value [1] was 7% and the “Population Healthy Nuclei (%)” value [1] was 34%. For the same compound, the “Population Hoechst High Intensity Objects (%)” value [1] was 9%, the “Population Membrane Permeable-Phenotype (%)” value [1] was 2% and the “Population Mitochondria Different-Phenotype (%)” value [1] was 98%. For the same compound, the “Population Mitotic Cells (%)” value [1] was 13%, the “Population Normal (%)” value [1] was 90% and the “Population Pyknosed Nuclei (%)” value [1] was 58%. The “Population Tubulin-Different-Phenotype (%)” value [1] was 97%, the “Total Cell Count” value [1] was 272 and the “Population Apoptotic (%)” value [2] was 91%. For the same compound, the “Population Fragmented Nuclei (%)” value [2] was 5%, the “Population Healthy Nuclei (%)” value [2] was 32% and the “Population Hoechst High Intensity Objects (%)” value [2] was 5%. The “Population Membrane Permeable-Phenotype (%)” value [2] was 1%, the “Population Mitochondria Different-Phenotype (%)” value [2] was 100% and the “Population Mitotic Cells (%)” value [2] was 8%. The “Population Normal (%)” value [2] was 94%, the “Population Pyknosed Nuclei (%)” value [2] was 62% and the “Population Tubulin-Different-Phenotype (%)” value [2] was 98%. For the same compound, the “Total Cell Count” value [2] was 177, the “Population Apoptotic (%)” value [3] was 81% and the “Population Fragmented Nuclei (%)” value [3] was 18%. For the same compound, the “Population Healthy Nuclei (%)” value [3] was 2%, the “Population Hoechst High Intensity Objects (%)” value [3] was 15% and the “Population Membrane Permeable-Phenotype (%)” value [3] was 0%. The “Population Mitochondria Different-Phenotype (%)” value [3] was 66%, the “Population Mitotic Cells (%)” value [3] was 18% and the “Population Normal (%)” value [3] was 84%. The “Population Pyknosed Nuclei (%)” value [3] was 79%, the “Population Tubulin-Different-Phenotype (%)” value [3] was 66% and the “Total Cell Count” value [3] was 266. For the same compound, the “Population Apoptotic (%)” value [4] was 63%, the “Population Fragmented Nuclei (%)” value [4] was 6% and the “Population Healthy Nuclei (%)” value [4] was 1%. The “Population Hoechst High Intensity Objects (%)” value [4] was 7%, the “Population Membrane Permeable-Phenotype (%)” value [4] was 66% and the “Population Mitochondria Different-Phenotype (%)” value [4] was 0%. For the same compound, the “Population Mitotic Cells (%)” value [4] was 36%, the “Population Normal (%)” value [4] was 92% and the “Population Pyknosed Nuclei (%)” value [4] was 91%. For the same compound, the “Population Tubulin-Different-Phenotype (%)” value [4] was 33%, the “Total Cell Count” value [4] was 202 and the “Population Apoptotic (%)” value [5] was 86%. The “Population Fragmented Nuclei (%)” value [5] was 7%, the “Population Healthy Nuclei (%)” value [5] was 41% and the “Population Hoechst High Intensity Objects (%)” value [5] was 11%. For the same compound, the “Population Membrane Permeable-Phenotype (%)” value [5] was 0%, the “Population Mitochondria Different-Phenotype (%)” value [5] was 99% and the “Population Mitotic Cells (%)” value [5] was 13%. The “Population Normal (%)” value [5] was 88%, the “Population Pyknosed Nuclei (%)” value [5] was 50% and the “Population Tubulin-Different-Phenotype (%)” value [5] was 97%. For the same compound, the “Total Cell Count” value [5] was 293, the “Population Apoptotic (%)” value [6] was 95% and the “Population Fragmented Nuclei (%)” value [6] was 6%. For the same compound, the “Population Healthy Nuclei (%)” value [6] was 44%, the “Population Hoechst High Intensity Objects (%)” value [6] was 3% and the “Population Membrane Permeable-Phenotype (%)” value [6] was 1%. The “Population Mitochondria Different-Phenotype (%)” value [6] was 100%, the “Population Mitotic Cells (%)” value [6] was 4% and the “Population Normal (%)” value [6] was 96%. The “Population Pyknosed Nuclei (%)” value [6] was 49%, the “Population Tubulin-Different-Phenotype (%)” value [6] was 98% and the “Total Cell Count” value [6] was 181. The “Population Apoptotic (%)” value [7] was 88%, the “Population Fragmented Nuclei (%)” value [7] was 20% and the “Population Healthy Nuclei (%)” value [7] was 3%. The “Population Hoechst High Intensity Objects (%)” value [7] was 12%, the “Population Membrane Permeable-Phenotype (%)” value [7] was 11% and the “Population Mitochondria Different-Phenotype (%)” value [7] was 66%. The “Population Mitotic Cells (%)” value [7] was 11%, the “Population Normal (%)” value [7] was 87% and the “Population Pyknosed Nuclei (%)” value [7] was 75%. The “Population Tubulin-Different-Phenotype (%)” value [7] was 77%, the “Total Cell Count” value [7] was 263 and the “Population Apoptotic (%)” value [8] was 79%. The “Population Fragmented Nuclei (%)” value [8] was 4%, the “Population Healthy Nuclei (%)” value [8] was 1% and the “Population Hoechst High Intensity Objects (%)” value [8] was 6%. For the same compound, the “Population Membrane Permeable-Phenotype (%)” value [8] was 50%, the “Population Mitochondria Different-Phenotype (%)” value [8] was 0% and the “Population Mitotic Cells (%)” value [8] was 20%. For the same compound, the “Population Normal (%)” value [8] was 93%, the “Population Pyknosed Nuclei (%)” value [8] was 94% and the “Population Tubulin-Different-Phenotype (%)” value [8] was 0%. For the same compound, the “Total Cell Count” value [8] was 202, the “Population Apoptotic (%)” value [9] was 85% and the “Population Fragmented Nuclei (%)” value [9] was 9%. The “Population Healthy Nuclei (%)” value [9] was 56%, the “Population Hoechst High Intensity Objects (%)” value [9] was 9% and the “Population Membrane Permeable-Phenotype (%)” value [9] was 0%. For the same compound, the “Population Mitochondria Different-Phenotype (%)” value [9] was 99%, the “Population Mitotic Cells (%)” value [9] was 14% and the “Population Normal (%)” value [9] was 91%. For the same compound, the “Population Pyknosed Nuclei (%)” value [9] was 34%, the “Population Tubulin-Different-Phenotype (%)” value [9] was 96% and the “Total Cell Count” value [9] was 300. For the same compound, the “Population Apoptotic (%)” value [10] was 97%, the “Population Fragmented Nuclei (%)” value [10] was 6% and the “Population Healthy Nuclei (%)” value [10] was 55%. The “Population Hoechst High Intensity Objects (%)” value [10] was 8%, the “Population Mitochondria Different-Phenotype (%)” value [10] was 98% and the “Population Mitotic Cells (%)” value [10] was 2%. For the same compound, the “Population Pyknosed Nuclei (%)” value [10] was 37%, the “Population Tubulin-Different-Phenotype (%)” value [10] was 99% and the “Total Cell Count” value [10] was 203. The “Population Fragmented Nuclei (%)” value [11] was 24%, the “Population Healthy Nuclei (%)” value [11] was 3% and the “Population Hoechst High Intensity Objects (%)” value [11] was 14%. For the same compound, the “Population Membrane Permeable-Phenotype (%)” value [11] was 22%, the “Population Mitochondria Different-Phenotype (%)” value [11] was 66% and the “Population Normal (%)” value [11] was 85%. The “Population Pyknosed Nuclei (%)” value [11] was 72%, the “Population Tubulin-Different-Phenotype (%)” value [11] was 55% and the “Total Cell Count” value [11] was 283. The “Population Apoptotic (%)” value [12] was 93%, the “Population Fragmented Nuclei (%)” value [12] was 11% and the “Population Healthy Nuclei (%)” value [12] was 6%. For the same compound, the “Population Hoechst High Intensity Objects (%)” value [12] was 5%, the “Population Membrane Permeable-Phenotype (%)” value [12] was 41% and the “Population Mitochondria Different-Phenotype (%)” value [12] was 75%. The “Population Mitotic Cells (%)” value [12] was 6%, the “Population Normal (%)” value [12] was 94% and the “Population Pyknosed Nuclei (%)” value [12] was 82%. For the same compound, the “Population Tubulin-Different-Phenotype (%)” value [12] was 66% and the “Total Cell Count” value [12] was 201.
